Reference: publication PMC8693751 (RSC Advances, 2021)
“Also recorded” adds a separate entry of the source. Read-outs that look alike come from different tables or passages of the source.

Legend:
[1] = system: L. amazonensis promastigotes; test: Leishmanicidal activity against promastigote forms, L. amazonensis; type: cell-based, Leishmania amazonensis
Procedure, shortened: (§1)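 Promastigotes (L. amazonensis WHOM/00LTB0016; L. infantum MHOM/MA/67/ITMAP-263) at 1 × 10⁶ cells/mL in Schneider's medium with 10% FBS were exposed to eight test compound levels (1.5–200 μg mL−1) for 72 h at 26 °C. Untreated cells were the negative control and miltefosine the standard.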

[2] = system: L. infantum promastigotes; test: Leishmanicidal activity against promastigote forms, L. infantum; type: cell-based, Leishmania infantum
Procedure, shortened: as §1

[3] = system: T. cruzi amastigotes (Tulahuen strain); test: Amastigote assay; type: cell-based; settings: Trypanosoma cruzi, L929, read-out: Amastigote, IC50
Procedure, shortened: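 Tulahuen T. cruzi expressing E. coli beta-galactosidase, grown in L-929 fibroblasts in RPMI 1640 without phenol red with 10% FBS and glutamine. Fibroblasts were seeded at 4.0 × 10³/well overnight (37 °C, 5% CO2), then given trypomastigotes at 4.0 × 10⁴/well for 2 h before the free parasites were removed. At 48 h, test compound in DMSO was added (0.625–20 μg mL−1, six levels, quadruplicate). After 7 days, 100 μM chlorophenol red β-D-galactopyranoside and 0.1% Nonidet P-40 were added overnight at 37 °C and A570 read as % growth inhibition. Benznidazole was the positive control; two independent experiments.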

[4] = system: L. amazonensis promastigotes; settings: cited from earlier work
[5] = system: L. infantum promastigotes; settings: cited from earlier work
[6] = system: T. cruzi trypomastigotes; test: Cell death assessment through flow cytometry; type: cell-based, Trypanosoma cruzi; settings: for double-positive (double-stained) cells (upper right quadrant): 24 hours
Procedure, shortened: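 […] trypomastigotes taken from infected L929 supernatant were seeded at 4 × 10⁵/well in RPMI-1640 with test compound (in DMSO) at three levels, 37 °C for 24 h. Benznidazole was the positive control and medium the negative control. Cells were washed in PBS, placed in binding buffer, and labelled with propidium iodide (50 μg mL−1 solution) plus Annexin-FITC for 15 min at room temperature in the dark. 20000 events were acquired, in triplicate, and analysed by ANOVA with Dunnett's test (p < 0.05).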

[7] = system: LLC-MK2 cells; settings: read-out: LLC-MK2, CC50, cited from earlier work
[8] = Leishmania amazonensis, 72 h, read-out: Promastigotes IC50L.Ama, 72 hours
[9] = Leishmania infantum, 72 h, read-out: Promastigotes IC50L.Inf, 72 hours
[10] = read-out: IC50L.inf, earlier carboxylic acids

| SMILES | IC50 [1, 8] [µM] | IC50 [2, 9] [µM] | further results |
| --- | --- | --- | --- |
| CCOC(=O)c1csc(NN=Cc2cccc(Cl)c2)n1 [1a, Ethyl 2-(2-(3-chlorobenzylidene)hydrazinyl)thiazole-4-carboxylate] | 189 | 164 | IC50 [3]: 16.9 µM |
| CCOC(=O)c1csc(NN=Cc2ccccc2Cl)n1 [1b, Ethyl 2-(2-(2-chlorobenzylidene)hydrazinyl)thiazole-4-carboxylate] | 27.9 | 14.4 | IC50 ([4]; read-out: IC50L.ama, earlier carboxylic acids): 34.5 µM; IC50 [5, 10]: 59.5 µM |
| CCOC(=O)c1csc(NN=Cc2ccc(OC)cc2)n1 [1c, Ethyl 2-(2-(4-methoxybenzylidene)hydrazinyl)thiazole-4-carboxylate] | 392 | 332 | IC50 [5, 10]: 85.3 µM |
| CCOC(=O)c1csc(NN=Cc2cccc(OC)c2)n1 [1d, Ethyl 2-(2-(3-methoxybenzylidene)hydrazinyl)thiazole-4-carboxylate] | 159 | 104 |  |
| CCOC(=O)c1csc(NN=Cc2cccc(Br)c2)n1 [1e, Ethyl 2-(2-(3-bromobenzylidene)hydrazinyl)thiazole-4-carboxylate] | 246 | 170 |  |
| CCOC(=O)c1csc(NN=Cc2ccccc2Br)n1 [1f, Ethyl 2-(2-(2-bromobenzylidene)hydrazinyl)thiazole-4-carboxylate] | 23.3 | 23.5 | IC50 ([1]; read-out: Promastigotes IC50L.Ama, 72 hours): 24.3 µM; IC50 [3]: 56.5 µM; cell death mechanism of T. cruzi ([6]; PI / Annexin-V staining): necrosis and apoptosis; also recorded: consistent with necrosis; double-positive (double-stained) cells (upper right quadrant) ([6]; at 4 × IC50 (1f 3.32 μM; BZD 141.6 μM)): 17.58% |
| CCOC(=O)c1csc(NN=C(C)c2ccccc2)n1 [1g, Ethyl 2-(2-(1-phenylethylidene)hydrazinyl)thiazole-4-carboxylate] | 43 | 37.4 | IC50 [3]: 40.7 µM |
| CCOC(=O)c1csc(NN=Cc2ccco2)n1 [1h, Ethyl 2-(2-(furan-2-ylmethylene)hydrazinyl)thiazole-4-carboxylate] | 451 | 374 | IC50 [3]: 75.4 µM |
| CCOC(=O)CC1SC(=NN=Cc2ccccc2)NC1=O (centres unmarked) [2a, Ethyl 2-((2-benzylidene)hydrazono)-4-oxothiazolidine-5-acetate] | 367 | 365 |  |
| COC(=O)CC1SC(=NN=Cc2ccc(Cl)cc2)NC1=O (centres unmarked) [2b, Methyl 2-(2-(4-chlorobenzylidene)hydrazono)-4-oxothiazolidine-5-acetate] | 91.4 | 33.2 |  |
| CCOC(=O)CC1SC(=NN=Cc2ccccc2Cl)NC1=O (centres unmarked) [2c, Ethyl 2-(2-(2-chlorobenzylidene)hydrazono)-4-oxothiazolidine-5-acetate] | 114 | 129 |  |
| CCOC(=O)CC1SC(=NN=Cc2ccc(Br)cc2)NC1=O (centres unmarked) [2d, Ethyl 2-(2-(4-bromobenzylidene)hydrazono)-4-oxothiazolidine-5-acetate] | 14.6 | 14.5 |  |
| CCOC(=O)CC1SC(=NN=Cc2cccc(Br)c2)NC1=O (centres unmarked) [2e, Ethyl 2-(2-(3-bromobenzylidene)hydrazono)-4-oxothiazolidine-5-acetate] | 120 | 116 |  |
| CCOC(=O)CC1SC(=NN=Cc2ccc([N+](=O)[O-])cc2)NC1=O (centres unmarked) [2f, Ethyl 2-(2-(4-nitrobenzylidene)hydrazono)-4-oxothiazolidine-5-acetate] | 57.5 | 325 |  |
| CCOC(=O)CC1SC(=NN=Cc2cccc([N+](=O)[O-])c2)NC1=O (centres unmarked) [2g, Ethyl 2-(2-(3-nitrobenzylidene)hydrazono)-4-oxothiazolidine-5-acetate] | 309 | 329 |  |
| CCOC(=O)CC1SC(=NN=Cc2ccccc2[N+](=O)[O-])NC1=O (centres unmarked) [2h, Ethyl 2-(2-(2-nitrobenzylidene)hydrazono)-4-oxothiazolidine-5-acetate] | 17 | 295 |  |
| CCOC(=O)CC1SC(=NN=Cc2ccc(OC)cc2)NC1=O (centres unmarked) [2i, Ethyl 2-(2-(4-methoxybenzylidene)hydrazono)-4-oxothiazolidine-5-acetate] | 169 | 147 |  |
| CCOC(=O)CC1SC(=NN=Cc2ccccc2OC)NC1=O (centres unmarked) [2j, Ethyl 2-(2-(2-methoxybenzylidene)hydrazono)-4-oxothiazolidine-5-acetate] | 186 | 236 |  |
| CCOC(=O)CC1SC(=NN=Cc2cccc(O)c2)NC1=O (centres unmarked) [2k, Ethyl 2-(2-(3-hydroxybenzylidene)hydrazono)-4-oxothiazolidine-5-acetate] | 364 | 370 |  |
| CCOC(=O)CC1SC(=NN=Cc2ccccc2O)NC1=O (centres unmarked) [2l, Ethyl 2-(2-(2-hydroxybenzylidene)hydrazono)-4-oxothiazolidine-5-acetate] | 84.3 | 67.3 |  |
| CCOC(=O)CC1SC(=NN=Cc2ccc(C)cc2)NC1=O (centres unmarked) [2m, Ethyl 2-(2-(4-methylbenzylidene)hydrazono)-4-oxothiazolidine-5-acetate] | 13.3 | 18.8 | IC50 ([2]; read-out: Promastigotes IC50L.Inf, 72 hours): 18.8 µM |
| CCOC(=O)CC1SC(=NN=Cc2ccccc2C)NC1=O (centres unmarked) [2n, Ethyl 2-(2-(2-methylbenzylidene)hydrazono)-4-oxothiazolidine-5-acetate] | 268 | 168 |  |
| CCOC(=O)CC1SC(=NN=C2CCCc3ccccc32)NC1=O (centres unmarked) [2o, Ethyl 2-((2-(3,4-dihydronaphthalen-1(2H)-ylidene))hydrazono)-4-oxo-thiazolidin-5-acetate] | 180 | 176 |  |
| CCOC(=O)CC1SC(=NN=Cc2ccc(O)c(OC)c2)NC1=O (centres unmarked) [2p, Ethyl 2-(2-(4-hydroxy-3-methoxybenzylidene)hydrazono)-4-oxothiazolidine-5-acetate] | 233 | 320 |  |
| O=C(Cn1ccnc1[N+](=O)[O-])NCc1ccccc1 [BZD, Benznidazole, reference compound] |  |  | IC50 [3]: 5.65 µM; double-positive (double-stained) cells (upper right quadrant) ([6]; at 2 × IC50 (1f 1.66 μM; BZD 70.8 μM)): 19.56%; CC50 ([7]; standard drug BZD): 615 µM |
| CCCCCCCCCCCCCCCCOP(=O)([O-])OCC[N+](C)(C)C [Miltefosine, reference compound] |  |  | CC50 ([7]; standard drug Miltefosine): 12.3 µM; IC50 ([4]; read-out: Promastigotes IC50L.Ama, standard drug Miltefosine): 36.3 µM; IC50 ([5]; read-out: Promastigotes IC50L.Inf, standard drug Miltefosine): 53.7 µM |
